# Source: PubChem
# This is a sample that favours compounds with a hit; in the whole collection about 3.5% have one here.
# MrgX1 antagonist = antagonists of human MrgX1 receptor | 310,000 tested, 1.3% active | MRGX1-HEK293 calcium flux, Fluo-4, BAM8-22 antagonism; active compounds read low | B-score at 10 µM | Q96LB2;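 active means calcium-response B-score plate-corrected more than 3 library SD below zero, starting fluorescence within 5 deviations, no agonist response on first addition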;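 further: peak minus trough fluorescence over baseline after final BAM8-22 challenge near maximal dose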
# Target sequence (Q96LB2 whole entry, looked up): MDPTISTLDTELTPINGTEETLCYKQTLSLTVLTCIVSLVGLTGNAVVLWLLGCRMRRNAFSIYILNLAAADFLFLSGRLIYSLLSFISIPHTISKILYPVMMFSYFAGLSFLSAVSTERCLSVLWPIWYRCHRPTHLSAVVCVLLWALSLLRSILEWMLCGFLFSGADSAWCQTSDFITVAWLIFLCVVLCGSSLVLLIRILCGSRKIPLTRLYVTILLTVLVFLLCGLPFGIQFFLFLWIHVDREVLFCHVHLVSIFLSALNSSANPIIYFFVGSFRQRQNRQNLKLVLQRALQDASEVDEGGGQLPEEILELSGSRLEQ
# MrgX1 allo act = allosterically activates human MrgX1 receptor signaling; Q96LB2; MrgX1-HEK293, Fluo-4 calcium flux, FDSS; active compounds read high; B-score at 10 µM; 310,000 tested, 0.63% active; AID 588675;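 active means plate-corrected calcium response at least 3 library SD above typical, normal starting fluorescence, not activating the receptor alone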;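 further: compound read alongside a low EC10 to EC30 dose of BAM8-22 agonist; peak minus trough fluorescence over baseline measured at the second addition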
# RGS4 block = inhibitors of human RGS4; P49798; HEK293 M3R/RGS4 inducible, Fluo-4 calcium flux; active compounds read high; triggered by carbachol at its EC20; B-score at 10 µM; 310,000 tested, 0.45% active;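 active means B-score, a plate-corrected calcium signal, over three deviations above library mean, with baseline fluorescence within five deviations of library mean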;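 further: RGS4 expression induced by doxycycline in cells with stable M3 receptor; B-score is computed from the integrated fluorescence ratio over baseline after carbachol; higher B-score means a larger calcium signal and so more RGS4 inhibition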
# Target sequence (P49798 whole entry, looked up): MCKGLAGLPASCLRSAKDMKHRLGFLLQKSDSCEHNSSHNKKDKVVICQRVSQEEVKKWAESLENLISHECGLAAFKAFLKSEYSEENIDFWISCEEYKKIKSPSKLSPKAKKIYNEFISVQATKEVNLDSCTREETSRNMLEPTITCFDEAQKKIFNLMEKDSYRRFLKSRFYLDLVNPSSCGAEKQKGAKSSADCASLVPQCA
# RGS4 pot = potentiators or activators of RGS4 | B-score at 10 µM | HEK293 M3R/inducible RGS4, carbachol calcium flux Fluo4; active compounds read low | AID 463111 | 310,000 tested, 0.92% active;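 active means B-score of the integrated calcium signal more than 4 SD below the library mean, with starting fluorescence not abnormally high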;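 further: negative B-score means reduced calcium response which marks RGS4 activation or potentiation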
#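 Also added: carbachol at ECmax as muscarinic agonist stimulus; Assay system: HEK293 cells with stable M3R and inducible RGS4; Timing: overnight RGS4 induction, 30 min dye load 37 °C, 20 min compound RT; Measured by: Fluo4-AM (2 µM) calcium-flux fluorescence, kinetic read.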
# MrgX1 agonist = human MrgX1 receptor agonism, primary screen. MrgX1-HEK293 cells, Fluo-4 calcium fluorescence, agonist mode; active compounds read high. B-score at 10 µM. 310,000 tested, 0.44% active. Q96LB2;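 active means calcium response B-score plate-corrected fluorescence ratio at least 3 library SD, with starting fluorescence B-score inside 5 SD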
#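 System – MrgX1-expressing HEK293 cells · Incubation – cells plated overnight, dye loaded 0.5 h 37 °C, 0.5 h room temperature · Technique – kinetic Fluo-4 NW fluorescence of intracellular calcium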
# Starred values were filed as active, the others as inactive; i = inactive; / = not tested or not shown.
SMILES,MrgX1 antagonist,MrgX1 allo act,RGS4 block,RGS4 pot,MrgX1 agonist
O=C(NC1CCCCC1)c1sc(=S)n2c1[nH]c(=O)c1ccccc12,i,i,i,i,47*
CCCCN1CC[C@H]2C=CC[C@@H](C(=O)Nc3ccccc3)[C@H]2C1=O,i,i,i,i,i
CC(OC(=O)c1ccccc1Br)C(=O)Nc1nc(-c2cccc([N+](=O)[O-])c2)cs1 (stereo not given),-5.5*,i,i,i,i
CC(=O)c1cccc(CN(C)CC2CCCN(CCc3ccccc3C)C2)c1 (stereo not given),i,i,i,-7*,i
CCCN(CCC)C(=O)Cn1c(=O)c2ccccc2n2c(=S)sc(-c3ccccc3C)c12,-4.6*,i,i,i,i
COc1ccc(C(=O)C2CCCN(S(=O)(=O)C(C)C)C2)c(C)c1 (stereo not given),i,i,i,-7.6*,i
CCOC(=O)/C(C#N)=C\c1cn(C)c2ccccc12,i,i,i,i,i
CCOC(=O)c1ccc(NC(=S)NNC(=O)COC)cc1,-7.9*,i,i,i,i
CN1CCN(C(=O)C23CC4CC(C2)CC(c2ccccc2)(C4)C3)CC1,i,i,i,i,i
Cc1ccc(/C=C2\CCC3=C2OC(N)=C(C#N)C3c2ccc(C)cc2)cc1 (stereo not given),i,i,i,i,73*
Cc1cc(C)c(NC(=O)COC(=O)/C=C/c2cccs2)c(C)c1,i,i,i,i,i
COCCN1CCN(C(=O)c2ccc3c(c2)S(=O)(=O)c2ccccc2C3=O)CC1,i,i,i,i,i
CN(C)CCCN1C(=O)c2cccc3c([N+](=O)[O-])ccc(c23)C1=O,-9.4*,i,/,/,i
CC(C)(C)c1nn(-c2ccccc2)c2[nH]c(=O)c(C=O)cc12,i,i,i,i,i
COc1ccc(CCNC(=O)C(=O)NCC2OCCN2S(=O)(=O)c2ccc(Cl)cc2)cc1OC (stereo not given),i,i,i,i,i
N=C1/C(=C/c2ccc(OC(=O)c3ccco3)cc2)C(=O)N=C2SC=CN12,i,12*,i,i,i
COc1cc(/C=C2\SC(=S)N(CCC(=O)Nc3cccc(O)c3)C2=O)cc(OC)c1OC,-4.6*,i,i,-8.1*,i
CC(C)N(CCC(=O)c1ccc2ccccc2c1)Cc1ccccc1,i,i,/,/,39*
COc1cccc(/C=N/Nc2nc3ccccc3n3cnnc23)c1O,i,i,i,-7.1*,i
O=C(COC(=O)c1ccccc1NS(=O)(=O)c1cc([N+](=O)[O-])ccc1Cl)c1ccccc1,i,i,i,i,32*
COc1ccc(CNC(=S)Nc2ccccc2)cc1Cl,i,i,i,i,i
Cc1ccc(C)c(NC(=O)Cc2nc(CCl)cs2)c1,i,i,i,i,i
NS(=O)(=O)c1cccc(NS(=O)(=O)c2ccc3ccccc3c2)c1,i,i,i,i,i
O=C(O)CCNC(=O)CCCn1nnc2ccccc2c1=O,i,i,i,i,i
COc1ccc(CCN2C(=S)N(c3ccccc3)C(=O)C2CC(=O)O)cc1OC (stereo not given),i,i,i,i,i
SMILES,MrgX1 antagonist,MrgX1 allo act,RGS4 block,RGS4 pot,MrgX1 agonist
CCN(CC)CCn1c(=S)[nH]c2cc(C(=O)N3CC=C(c4ccccc4)CC3)ccc2c1=O,i,8.5*,i,i,i
COC(=O)CN1C(=S)N(c2ccc(OC)cc2)C(=O)/C1=C/c1ccc(N2CCOCC2)cc1,-6.1*,i,i,i,i
O=C1NC(c2ccco2)Nc2sc3c(c21)CCN(Cc1ccccc1)C3 (stereo not given),i,i,/,/,30*
O=C(O)c1ccccc1C(=O)c1ccc(Sc2ccc(Cl)cc2)c([N+](=O)[O-])c1,i,i,i,i,38*
CCc1ccc(-c2cc(C(=O)N3N=C(C(F)F)CC3(O)C(F)F)c3ccccc3n2)cc1 (stereo not given),i,i,i,-7.2*,i
O=C(COC(=O)COc1cccc(Br)c1)Nc1c(Cl)cccc1Cl,i,i,i,i,i
C=CCOc1ccccc1/C=c1\sc2nc(=O)c(C)nn2c1=O,i,i,i,i,28*
COc1ccccc1NC(=O)C(Sc1ccccc1)c1ccccc1 (stereo not given),i,i,i,i,i
Cc1ccc(NC(=O)CSc2ncc3ccccn23)cc1C,i,i,i,-7.5*,i
COc1cccc(-c2nnn(CC(=O)N(CC(C)C)C3CCS(=O)(=O)C3)n2)c1 (stereo not given),i,i,i,i,i
Cc1ccc(C(=O)NC(=S)NNC(=O)c2ccc([N+](=O)[O-])cc2)cc1,i,i,i,i,40*
CC(=O)c1ccc(NC(=S)NC(=O)/C=C/c2ccco2)cc1,i,i,i,i,i
COc1ccc(CCNC(=O)CN(C)S(=O)(=O)c2ccc(OC)cc2)cc1,i,i,i,i,i
C#CCOCCOCCOCCNc1nc(N2CCN(C(=O)CCCCCCCCCCNC(=O)[C@H](CCCCN)n3cc(C)nn3)CC2)nc(N2CCN(C(=O)CCCCCCCCCCNC(=O)[C@@H]([C@H](C)O)n3cc(C)nn3)CC2)n1,i,i,/,/,i
CCOC(=O)/C(C#N)=C/c1cccc([N+](=O)[O-])c1,i,i,i,i,i
CCC1=NN2C(=N)/C(=C\c3cccn3-c3cccc(Cl)c3)C(=O)N=C2S1,i,11*,i,i,i
O=S(=O)(c1cccc(-c2csc(N/N=C/c3ccco3)n2)c1)N1CCOCC1,i,i,i,-8.6*,i
O=[N+]([O-])c1ccc(N2CCC(=NOCc3ccc(Cl)cc3)CC2)cc1,i,i,i,-8.2*,i
O=C(NCc1ccccc1)C(c1ccc(F)cc1)N(C(=O)c1csnn1)c1ccccc1 (stereo not given),i,i,i,i,i
O=C(NNC(=S)NC(=O)c1ccccc1Cl)c1cccc([N+](=O)[O-])c1,i,i,i,i,103*
CCc1ccc(OCC(=O)NNC(=O)c2nn(CC)c(=O)c3ccccc23)cc1,i,9.6*,i,i,i
COc1cc(NC(=O)c2ccccc2-c2ccccc2)cc(OC)c1OC,i,i,i,i,i
O=C(Nn1cnc2ccccc2c1=O)C1CCCCC1,-7.5*,i,i,i,i
Cc1nnc(NC(=O)c2ccc(S(=O)(=O)N3CC(C)OC(C)C3)cc2)o1 (stereo not given),i,i,i,i,i
CCOc1ccc(OCCC(=O)N2CCN(S(=O)(=O)c3cccc(F)c3)CC2)cc1,i,i,i,i,i
CC(C)c1ccc(NC(=O)[C@@H](C)NC(=O)[C@@H]2Cc3ccccc3CN2)cc1,i,i,i,-7.4*,i
